Measured values published in ChEMBL document CHEMBL4052819 (2017).
Values after ≈ are worked out from the molar mass of the structure shown. Non-standard residues stand in square brackets, D forms with d. Residues, ends and D or L forms follow the SMILES beside them. *: point of attachment. Heptanoyl = CCCCCCC(=O)*; Dab = NCC[C@H](N)C(=O)O; Cbz = O=C(OCc1ccccc1)*; Bz = O=C(c1ccccc1)*

How the values were obtained:
[1] = test system: Klebsiella pneumoniae; assay: Potentiation of rifampicin-mediated antibacterial activity against Klebsiella pneumoniae ATCC 13883 assessed as decrease in rifampicin MIC at 2 ug/ml by checkerboard method relative to control; type: functional
[2] = test system: Acinetobacter baumannii; assay: Potentiation of rifampicin-mediated antibacterial activity against Acinetobacter baumannii ATCC 19606 assessed as decrease in rifampicin MIC at 4 ug/ml by checkerboard method relative to control; type: functional, ATCC 19606 = CIP 70.34 = JCM 6841
[3] = test system: Staphylococcus aureus; assay: Antibacterial activity against methicillin-resistant Staphylococcus aureus ATCC 43300 after 18 to 20 hrs by broth microdilution method; type: functional
In short: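 Broth microdilution in tryptic soy broth: 2-fold dilutions mixed 1:1 with ~1.5 × 10^5 CFU/mL bacterial suspension in TSB, final 0.5–32 μg/mL, 37 °C for 18–20 h. MIC = lowest concentration with no visible growth. At least three independent experiments, one replicate each.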

[4] = test system: Escherichia coli; assay: Antibacterial activity against Escherichia coli ATCC 25922 after 18 to 20 hrs by broth microdilution method; type: functional
In short: (§1)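 Broth microdilution in tryptic soy broth: 2-fold dilutions mixed 1:1 with ~1.5 × 10^5 CFU/mL inoculum, final 0.5–32 μg/mL; 37 °C, 18–20 h. MIC taken as lowest concentration giving no visible growth. At least three independent experiments, one replicate each.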

[5] = test system: Acinetobacter baumannii; assay: Potentiation of rifampicin-mediated antibacterial activity against Acinetobacter baumannii ATCC 19606 assessed as rifampicin MIC at 2 ug/ml by checkerboard method (reference value: 16 ug/ml); type: functional; settings: ATCC 19606 = CIP 70.34 = JCM 6841
[6] = test system: Klebsiella pneumoniae; assay: Potentiation of rifampicin-mediated antibacterial activity against Klebsiella pneumoniae ATCC 13883 assessed as rifampicin MIC at 2 ug/ml by checkerboard method (reference value: 16 ug/ml); type: functional
[7] = test system: Staphylococcus aureus; assay: Antibacterial activity against Staphylococcus aureus ATCC 29213 after 18 to 20 hrs by broth microdilution method; type: functional; in short: as §1
[8] = test system: Klebsiella pneumoniae; assay: Antibacterial activity against Klebsiella pneumoniae ATCC 13883 after 18 to 20 hrs by broth microdilution method; type: functional
[9] = test system: Pseudomonas aeruginosa; assay: Antibacterial activity against Pseudomonas aeruginosa ATCC 27853 after 18 to 20 hrs by broth microdilution method; type: functional; in short: as §1
[10] = test system: Enterococcus faecium; assay: Antibacterial activity against Enterococcus faecium ATCC 19434 after 18 to 20 hrs by broth microdilution method; type: functional; in short: as §1
[11] = test system: Acinetobacter baumannii; assay: Antibacterial activity against Acinetobacter baumannii ATCC 19606 after 18 to 20 hrs by broth microdilution method; type: functional; settings: ATCC 19606 = CIP 70.34 = JCM 6841
[12] = test system: Staphylococcus aureus; assay: Antibacterial activity against Staphylococcus aureus ATCC 29213 after 18 to 20 hrs in presence of 95% serum by broth microdilution method; type: functional
In short: (§2)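 Same microdilution with human serum as medium: compound 2-fold diluted in 100% serum, mixed 1:1 with 90% serum holding ~1.5 × 10^5 CFU/mL, giving 95% serum and final 0.5–64 μg/mL. MIC read as no visible growth after incubation as for the broth test.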

[13] = test system: Pseudomonas aeruginosa; assay: Bactericidal activity against Pseudomonas aeruginosa ATCC 27853; type: functional; settings: read-out: MBC99.9
In short: (§3)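 MBC from MIC plates at end point: 50 μL from each well with no visible growth plated on tryptic soy agar and counted. MBC taken as lowest concentration giving ≥99.9% fall in viable count relative to initial inoculum. Three independent experiments, one replicate each.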

[14] = test system: Acinetobacter baumannii; assay: Bactericidal activity against Acinetobacter baumannii ATCC 19606; type: functional; settings: ATCC 19606 = CIP 70.34 = JCM 6841, read-out: MBC99.9; in short: as §3
[15] = test system: Staphylococcus aureus; assay: Bactericidal activity against Staphylococcus aureus ATCC 29213; type: functional; settings: read-out: MBC99.9; in short: as §3
[16] = test system: Staphylococcus aureus; assay: Bactericidal activity against methicillin-resistant Staphylococcus aureus ATCC 43300; type: functional; settings: read-out: MBC99.9
In short: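 MBC taken at the end of the MIC test: 50 μL from each well without visible growth plated on tryptic soy agar. MBC = lowest concentration giving ≥99.9% reduction in viable cells relative to the initial inoculum. Three independent experiments, one replicate each.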

[17] = test system: Enterococcus faecium; assay: Bactericidal activity against Enterococcus faecium ATCC 19434; type: functional; settings: read-out: MBC99.9; in short: as §3
[18] = test system: Escherichia coli; assay: Bactericidal activity against Escherichia coli ATCC 25922; type: functional; settings: read-out: MBC99.9; in short: as §3
[19] = test system: Klebsiella pneumoniae; assay: Bactericidal activity against Klebsiella pneumoniae ATCC 13883; type: functional; settings: read-out: MBC99.9; in short: as §3
[20] = test system: Escherichia coli; assay: Antibacterial activity against Escherichia coli ATCC 25922 after 18 to 20 hrs in presence of 95% serum by broth microdilution method; type: functional; in short: as §2

Structure (SMILES)	fold change (FC) [1]	fold change (FC) [2]	MIC [3] [µg/mL]	MIC [4] [µg/mL]	MIC [5] [µg/mL]	MIC [6] [µg/mL]	MIC [7] [µg/mL]	MIC [8] [µg/mL]	MIC [9] [µg/mL]	MIC [10] [µg/mL]	MIC [11] [µg/mL]	MIC [12] [µg/mL]	MBC [13] [µg/mL]	MBC [14] [µg/mL]	MBC [15] [µg/mL]	MBC [16] [µg/mL]	MBC [17] [µg/mL]	MBC [18] [µg/mL]	MBC [19] [µg/mL]	MIC [20] [µg/mL]
CC[C@H](C)[C@H](NC(=O)[C@H](CCN)NC(=O)OCc1ccccc1)C(=O)N[C@@H](CCN)C(=O)N[C@H](Cc1ccccc1)C(=O)N[C@@H](CC(C)C)C(=O)N[C@@H](CCN)C(=O)N[C@@H](C(=O)N[C@@H](CC(C)C)C(=O)N[C@@H](CO)C(N)=O)C(C)C (Cbz-[Dab]I[Dab][dF]L[Dab][dV]LS-NH2)	4096 - 8192	>=8192	> 32	8 to 16 (≈ 7.11 to 14.2 µM)	0.0019 to 0.0039	0.0039	> 32	> 32	16 (≈ 14.2 µM)	> 32	16 (≈ 14.2 µM)	–	–	–	–	–	–	–	–	–
CCCCCCC(=O)N[C@@H](CCN)C(=O)N[C@@H](Cc1ccccc1)C(=O)N[C@@H](CCN)C(=O)N[C@H](Cc1ccccc1)C(=O)N[C@@H](CC(C)C)C(=O)N[C@@H](CCN)C(=O)N[C@@H](C(=O)N[C@@H](CC(C)C)C(=O)N[C@@H](CO)C(N)=O)C(C)C (Heptanoyl-[Dab]F[Dab][dF]L[Dab][dV]LS-NH2)	–	–	32 (≈ 28.2 µM)	1 to 4 (≈ 0.88 to 3.52 µM)	–	–	≥ 32	8 (≈ 7.04 µM)	2 to 4 (≈ 1.76 to 3.52 µM)	> 32	32 (≈ 28.2 µM)	–	–	–	–	–	–	–	–	–
CCCCCCC(=O)N[C@@H](CCN)C(=O)N[C@@H](Cc1ccccc1)C(=O)N[C@@H](CCN)C(=O)N[C@H](Cc1ccccc1)C(=O)N[C@@H](CC(C)C)C(=O)N[C@@H](CCN)C(=O)N[C@H](CC(C)C)C(=O)N[C@@H](CC(C)C)C(=O)N[C@@H](CO)C(N)=O (Heptanoyl-[Dab]F[Dab][dF]L[Dab][dL]LS-NH2)	–	–	16 to 32 (≈ 13.9 to 27.8 µM)	1 to 4 (≈ 0.869 to 3.48 µM)	–	–	16 to 32 (≈ 13.9 to 27.8 µM)	4 (≈ 3.48 µM)	2 to 4 (≈ 1.74 to 3.48 µM)	16 (≈ 13.9 µM)	8 (≈ 6.95 µM)	64	8 to 16 (≈ 6.95 to 13.9 µM)	8 (≈ 6.95 µM)	16 to 32 (≈ 13.9 to 27.8 µM)	32 (≈ 27.8 µM)	32 (≈ 27.8 µM)	32 (≈ 27.8 µM)	8 (≈ 6.95 µM)	32
CC[C@H](C)[C@H](NC(=O)[C@H](CCN)NC(=O)c1ccccc1)C(=O)N[C@@H](CCN)C(=O)N[C@H](Cc1ccccc1)C(=O)N[C@@H](CC(C)C)C(=O)N[C@@H](CCN)C(=O)N[C@@H](C(=O)N[C@@H](CC(C)C)C(=O)N[C@@H](CO)C(N)=O)C(C)C (Bz-[Dab]I[Dab][dF]L[Dab][dV]LS-NH2)	4096 - 8192	2048 - 4096	> 32	16 to 32 (≈ 14.6 to 29.2 µM)	0.0312	0.0078	> 32	> 32	8 to 32 (≈ 7.31 to 29.2 µM)	> 32	> 32	–	–	–	–	–	–	–	–	–
CCCCCCC(=O)N[C@@H](CCN)C(=O)N[C@H](C(=O)N[C@@H](CCN)C(=O)N[C@H](Cc1ccccc1)C(=O)N[C@@H](CC(C)C)C(=O)N[C@@H](CCN)C(=O)N[C@@H](C(=O)N[C@@H](CC(C)C)C(=O)N[C@@H](CO)C(N)=O)C(C)C)[C@@H](C)CC (Heptanoyl-[Dab]I[Dab][dF]L[Dab][dV]LS-NH2)	>=8192	4096	> 32	4 (≈ 3.63 µM)	0.0078	0.0039	> 32	32 (≈ 29 µM)	4 (≈ 3.63 µM)	> 32	> 32	–	–	–	–	–	–	–	–	–
